Substrate: CC(C)C[C@H](NC(=O)CN(C(=O)[C@H](CC(C)C)NC(=O)[C@@H]1CCCN1C(=O)OCc1ccccc1)S(=O)(=O)c1ccc(-c2ccccc2)cc1)C(=O)N[C@@H](CCC(=O)O)C(=O)N[C@@H](CCC(=O)O)C(=O)N[C@@H](C)C(N)=O
Assay: Ratio of Kcat to Km for human MMP-12
Procedure, shortened: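 Recombinant human MMP12 was incubated with the peptidic prodrug substrate. Cleavage at the N terminus of the P1 leucine was monitored by HPLC, and kcat/Km was determined from the HPLC data.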

B1: Macrophage metalloelastase (Homo sapiens), P39900 (protein)
chain: MKFLLILLLQATASGALPLNSSTSLEKNNVLFGERYLEKFYGLEINKLPVTKMKYSGNLMKEKIQEMQHFLGLKVTGQLDTSTLEMMHAPRCGVPDVHHFREMPGGPVWRKHYITYRINNYTPDMNREDVDYAIRKAFQVWSNVTPLKFSKINTGMADILVVFARGAHGDFHAFDGKGGILAHAFGPGSGIGGDAHFDEDEFWTTHSGGTNLFLTAVHEIGHSLGLGHSSDPKAVMFPTYKYVDINTFRLSADDIRGIQSLYGDPKENQRLPNPDNSEPALCDPNLSFDAVTTVGNKIFFFKDRFFWLKVSERPKTSVNLISSLWPTLPSGIEAAYEIEARNQVFLFKDDKYWLISNLRPEPNYPKSIHSFGFPNFVKKIDAAVFNPRFYRTYFFVDNQYWRYDERRQMMDPGYPKLITKNFQGIGPKIDAVFYSKNKYYYFFQGSNQFEYDFLLQRITKTLKSNSWFGC
In the case of B1, the kcat/Km is reported as 3.7 ×10³ /M.s.
